From ChEMBL document CHEMBL1149101, “New antibacterial agents derived from the DNA gyrase inhibitor cyclothialidine” (J Med Chem, 2004) come the findings set out here.

For orientation: MIC50 means an inhibitory concentration at the 50% level, which refers to growth in some studies and to a panel of isolates in others. A higher MIC50 goes with weaker potency. What is called MIC90 is the lowest concentration that inhibits either 90% of growth or 90% of the strains tested, depending on the study. What is called MIC is the lowest concentration that inhibits growth of the organism. The term ED50 denotes the dose that gives a 50% effect, or the effect in half of the subjects.

Experiment [1] in a line: Range for minimum inhibitory concentration against Staphylococcus aureus 0.5->[…]. The format is functional.
Experiment [2] concerns Staphylococcus aureus. In words: Minimum inhibitory concentration against Staphylococcus aureus. It counts as functional.
In experiment [3] the test system is Stenotrophomonas maltophilia. In words: Minimum inhibitory concentration against Xanthomonas maltophilia AC739. It counts as functional. Put shortly: (§1)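 NCCLS agar dilution on Mueller–Hinton agar, compound incorporated into melted medium at 50 °C. Inoculum about 10⁴ CFU/spot from diluted overnight cultures, multipoint-applied.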
Experiment [4] has as its target T1, DNA gyrase (Escherichia coli) (UniProt P0AES6+P0AES4).
The subject of experiment [5] is Neisseria meningitidis. Nature of the experiment: Minimum inhibitory concentration against Neisseria meningitides 69480. It counts as functional. In outline:
(§2)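 Agar dilution per NCCLS in BB2 agar + 1% Isovitalex + 7.5% sheep blood + menadione, compound added to melted medium at 50 °C. About 10⁴ CFU/spot from diluted overnight cultures, multipoint-inoculated.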

The subject of experiment [6] is Staphylococcus aureus. In words: Minimum inhibitory concentration against Staphylococcus aureus ATCC 25923. It counts as functional. In outline:
as §1

Experiment [7] deals with Micrococcus luteus. Nature of the experiment: Minimum inhibitory concentration against Micrococcus luteus ATCC 8340. It counts as functional. In outline: as §2
The subject of experiment [8] is Staphylococcus aureus. In words: Minimum inhibitory concentration against Staphylococcus aureus Smith. It counts as functional. In outline:
as §1

Experiment [9] concerns Staphylococcus epidermidis. Nature of the experiment: Minimum inhibitory concentration against Staphylococcus epidermidis 16/2. It counts as functional. In outline: as §1
Experiment [10] concerns the target T1, DNA gyrase (Escherichia coli). In words: Maximum noneffective concentration against Escherichia coli DNA gyrase. The format is protein-complex assay. Put shortly:
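Gyrase A2B2 complex reconstituted from equimolar subunits (25 °C, 0.5 h). Relaxed pUC18 DNA incubated with enzyme at 37 °C for 0.5 h, compound 0.001–100 μg/mL. Products resolved on 0.8% agarose gel. MNEC, read visually, is the highest concentration still allowing complete plasmid supercoiling.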

Experiment [11] relates to Staphylococcus aureus. Nature of the experiment: Minimum inhibitory concentration against Staphylococcus aureus 887. The format is functional. In outline:
as §2

For experiment [12], the system named is Escherichia coli. Nature of the experiment: Minimum inhibitory concentration against Escherichia coli 25922. It counts as functional. Put shortly: as §1
The subject of experiment [13] is Enterococcus faecalis. In words: Minimum inhibitory concentration against Enterococcus faecalis 6. It counts as functional. Put shortly:
as §1

For experiment [14], the system named is Staphylococcus aureus. In words: In vivo effective dose was determined in septicaemic mice (Staphylococcus aureus Smith) when administration iv. It counts as functional. In outline:
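Compound given iv as a gelatine microsuspension at 1 and 3 h post-challenge, 5 mice per group. ED50 (mg/kg) from day-4 survival by probit analysis.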

The subject of experiment [15] is Streptococcus pyogenes. Nature of the experiment: Minimum inhibitory concentration against Streptococcus pyogenes b15.
Experiment [16] in a line: Range for minimum inhibitory concentration against Staphylococcus aureus; 0.06->64. It counts as functional.
The nature of experiment [17]: Range for minimum inhibitory concentration against Staphylococcus aureus; 0.5->[…]. It counts as functional.
A short description of experiment [18]: Range for minimum inhibitory concentration against Staphylococcus aureus; 4->64. It counts as functional.
[19] abbreviates: Staphylococcus aureus, ATCC 25923, read-out: MIC.
Where [20] appears, read: Staphylococcus aureus, read-out: MIC.
The mark [21] stands for this setting: Streptococcus pyogenes, read-out: MIC.

Converted amounts (≈) assume the structure as drawn.

With `CN(C)[C@@H]1C(O)=C(C(N)=O)C(=O)[C@@]2(O)C(O)=C3C(=O)c4c(O)cccc4[C@@](C)(O)[C@H]3C[C@@H]12` [TETRACYCLINE], the Range in experiment [1] stood at 16 µg/mL. In experiment [2], the MIC50 was greater than 16 µg/mL and the MIC90 is greater than 16 µg/mL.

Take `COC(=O)[C@@H]1CSCc2c(O)cc(OC)c(C)c2C(=O)OCCC(=O)N1`: the MIC was greater than 64 µg/mL in experiment [3]; 32 µg/mL (≈ 83.5 µM) in experiment [5]; 64 µg/mL (≈ 167 µM) in experiment [6]; greater than 64 µg/mL in experiment [6] (setting [19]); 16 µg/mL (≈ 41.7 µM) in experiment [7]; 64 µg/mL (≈ 167 µM) in experiment [8] (setting [20]). Moreover, the MIC in [9] is 8 µg/mL (≈ 20.9 µM); in experiment [11], greater than 64 µg/mL; in experiment [12] it was greater than 64 µg/mL; in experiment [13] it was greater than 64 µg/mL. Besides, the MNEC in experiment [4] was 0.25 µg/mL; in [10], 0.5 µg/mL.

Take `COc1cc(O)c2c(c1C)C(=O)O[C@H](CO)CCC/C(S)=N/[C@H](c1nc(C)no1)CSC2`: the MIC in [3] is 4 µg/mL (≈ 8.31 µM); in experiment [6] (setting [19]), 0.5 µg/mL (≈ 1.04 µM); in experiment [8] (setting [20]), 0.5 µg/mL (≈ 1.04 µM); in experiment [9] it was less than 0.12 µg/mL; in experiment [12], greater than 64 µg/mL; in [13], 0.5 µg/mL (≈ 1.04 µM). The MIC in experiment [15] (setting [21]) was 0.5 µg/mL (≈ 1.04 µM). In [4], this compound showed an MNEC of 0.005 µg/mL. In [14], this compound gave an ED50 of 8.5 mg/kg.

Consider `COC(=O)[C@@H]1CSCc2c(O)cc(O)c(C)c2C(=O)OCC(NC(=O)OC(C)(C)C)C(=O)N1` (stereo not given in full), for which the MIC in experiment [3] is greater than 64 µg/mL; in experiment [5], 16 µg/mL (≈ 33 µM); in experiment [6] (setting [19]), greater than 64 µg/mL; in experiment [7] it was 16 µg/mL (≈ 33 µM); in experiment [8] (setting [20]), 128 µg/mL (≈ 264 µM); in experiment [9], 64 µg/mL (≈ 132 µM). Further, the MIC is greater than 64 µg/mL in [11]; greater than 64 µg/mL in experiment [12]; 64 µg/mL (≈ 132 µM) in experiment [13]; 64 µg/mL (≈ 132 µM) in experiment [15]; 32 µg/mL (≈ 66 µM) in [15] (setting [21]). In experiment [4], this compound had an MNEC of 0.2 µg/mL.

On to `C[C@@H](O)[C@H]1C(=O)N2C(C(=O)O)=C(SCCNC=N)C[C@H]12` [IMIPENEM ANHYDROUS], for which the Range in experiment [16] was 64 µg/mL. In experiment [2], this compound returned an MIC50 of 4 µg/mL (≈ 13.4 µM) and an MIC90 of 16 µg/mL (≈ 53.4 µM).

Take `CC[C@H]1OC(=O)[C@H](C)[C@@H](O[C@H]2C[C@@](C)(OC)[C@@H](O)[C@H](C)O2)[C@H](C)[C@@H](O[C@@H]2O[C@H](C)C[C@H](N(C)C)[C@H]2O)[C@](C)(O)C[C@@H](C)C(=O)[C@H](C)[C@@H](O)[C@]1(C)O` [ERYTHROMYCIN]: in experiment [2], the MIC50 is greater than 16 µg/mL and the MIC90 was greater than 16 µg/mL. The Range in experiment [17] came out at 16 µg/mL.

Consider `COC(=O)[C@@H]1CSCc2c(O)cc(OC)c(C)c2C(=O)OCC(NC(=O)OC(C)(C)C)C(=O)N1` (stereo not given in full), for which the MIC is greater than 64 µg/mL in [3]; 16 µg/mL (≈ 32.1 µM) in experiment [5]; greater than 64 µg/mL in experiment [6] (setting [19]); 16 µg/mL (≈ 32.1 µM) in experiment [7]; 128 µg/mL (≈ 257 µM) in experiment [8] (setting [20]); 64 µg/mL (≈ 128 µM) in experiment [9]. For the same compound, the MIC in [11] is 64 µg/mL (≈ 128 µM); in experiment [12], greater than 64 µg/mL; in experiment [13], 64 µg/mL (≈ 128 µM); in experiment [15], 64 µg/mL (≈ 128 µM); in experiment [15] (setting [21]), 64 µg/mL (≈ 128 µM). Further, the MNEC in [4] amounted to 0.2 µg/mL.

As to `O=C(O)c1cn(C2CC2)c2cc(N3CCNCC3)c(F)cc2c1=O` [CIPROFLOXACIN], in experiment [2], the MIC50 turned out to be 0.5 µg/mL (≈ 1.51 µM) and the MIC90 was greater than 16 µg/mL. The Range in experiment [17] was determined as 16 µg/mL.

Regarding `COc1cccc(OC)c1C(=O)N[C@@H]1C(=O)N2[C@@H]1SC(C)(C)[C@@H]2C(=O)O` [METHICILLIN], the Range in [18] came out at 64 µg/mL. In experiment [2], this compound registered an MIC50 of 32 µg/mL (≈ 84.1 µM) and an MIC90 greater than 64 µg/mL.

In the case of `COC(=O)[C@@H]1CSCc2c(O)cc(OC)c(C)c2C(=O)OCCCC/C(S)=N/1`, the MIC in experiment [3] is 8 µg/mL (≈ 18.7 µM); in experiment [6] it was 0.5 µg/mL (≈ 1.17 µM); in experiment [6] (setting [19]), 0.5 µg/mL (≈ 1.17 µM); in experiment [8], 0.25 µg/mL (≈ 0.585 µM); in experiment [8] (setting [20]) it was 0.25 µg/mL (≈ 0.585 µM); in experiment [9], less than 0.12 µg/mL. In addition, the MIC in experiment [12] was greater than 64 µg/mL; in experiment [13], 1 µg/mL (≈ 2.34 µM); in experiment [15] (setting [21]), 1 µg/mL (≈ 2.34 µM). Also, the MNEC in [4] was 0.01 µg/mL.
